Assay results published in ChEMBL document CHEMBL2029267, “Rapid assembly of a library of lipophilic iminosugars via the thiol-ene reaction yields promising pharmacological chaperones for the treatment of Gaucher disease” (J Med Chem, 2012).
Positions count from the first letter of the chain named. Active and inactive are the calls of the source. The rule behind the calls is not given here.

Assays:
[1] = molecular target: T1, Beta-galactosidase (Homo sapiens) (UniProt P16278); test: Inhibition of human lysosomal beta-galactosidase using 4-methylumbelliferyl beta-Dgalactopyranoside as substrate at 200 uM by fluorimetric analysis
T1 sequence (whole entry): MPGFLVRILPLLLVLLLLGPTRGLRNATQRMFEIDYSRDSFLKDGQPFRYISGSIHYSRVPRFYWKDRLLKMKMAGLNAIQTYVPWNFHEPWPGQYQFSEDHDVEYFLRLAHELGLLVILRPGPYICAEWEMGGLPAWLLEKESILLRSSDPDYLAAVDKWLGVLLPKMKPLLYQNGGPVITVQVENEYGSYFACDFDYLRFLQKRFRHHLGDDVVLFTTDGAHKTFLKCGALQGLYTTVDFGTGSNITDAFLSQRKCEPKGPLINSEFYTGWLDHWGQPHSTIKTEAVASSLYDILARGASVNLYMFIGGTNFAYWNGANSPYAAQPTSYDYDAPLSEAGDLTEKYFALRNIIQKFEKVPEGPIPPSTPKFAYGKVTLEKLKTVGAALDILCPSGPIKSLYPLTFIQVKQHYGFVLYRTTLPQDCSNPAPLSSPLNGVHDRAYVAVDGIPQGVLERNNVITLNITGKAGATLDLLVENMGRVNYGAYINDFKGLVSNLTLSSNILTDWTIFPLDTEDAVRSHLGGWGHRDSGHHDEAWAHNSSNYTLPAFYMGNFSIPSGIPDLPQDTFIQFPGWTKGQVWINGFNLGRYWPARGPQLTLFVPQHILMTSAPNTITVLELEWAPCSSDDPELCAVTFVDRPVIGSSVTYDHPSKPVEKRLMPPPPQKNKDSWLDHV
Outline: (§1)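 Enzyme source was a lysosomal-enzyme-enriched ConA-bound human placental fraction, run in 100 mM citrate–phosphate pH 4.5 with 0.025% human serum albumin at 37 °C. Compound was tested at 200 μM in triplicate. An equal volume of 4-MU substrate was added: α-Glc 3.0 mM (α-glucosidase), α-Gal 1.0 mM (α-galactosidase), β-Gal 0.5 mM (β-galactosidase). Reactions were stopped with 4-fold excess 100 mM aminomethylpropanol and fluorescence read at 365/460 nm.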

Homo sapiens [2] = species: Homo sapiens; test: Inhibition of human lysosomal alpha-galactosidase using 4-methylumbelliferyl alpha-D-galactopyranoside as substrate at 200 uM by fluorimetric analysis; outline: as §1
Homo sapiens [3] = species: Homo sapiens; test: Activation of intracellular glucocerebrosidase p.L444P mutant in gaucher patient fibroblast using 4-methylumbelliferyl beta-D-glucopyranoside as substrate assessed as concentration at which 50% of maximum increase in activity
[4] = molecular target: T2, Lysosomal acid glucosylceramidase (Homo sapiens) (UniProt P04062); test: Thermal denaturation of human glucocerebrosidase by differential scanning fluorimetry assessed as change in melting temperature at 100 uM and pH 7
T2 sequence (whole entry): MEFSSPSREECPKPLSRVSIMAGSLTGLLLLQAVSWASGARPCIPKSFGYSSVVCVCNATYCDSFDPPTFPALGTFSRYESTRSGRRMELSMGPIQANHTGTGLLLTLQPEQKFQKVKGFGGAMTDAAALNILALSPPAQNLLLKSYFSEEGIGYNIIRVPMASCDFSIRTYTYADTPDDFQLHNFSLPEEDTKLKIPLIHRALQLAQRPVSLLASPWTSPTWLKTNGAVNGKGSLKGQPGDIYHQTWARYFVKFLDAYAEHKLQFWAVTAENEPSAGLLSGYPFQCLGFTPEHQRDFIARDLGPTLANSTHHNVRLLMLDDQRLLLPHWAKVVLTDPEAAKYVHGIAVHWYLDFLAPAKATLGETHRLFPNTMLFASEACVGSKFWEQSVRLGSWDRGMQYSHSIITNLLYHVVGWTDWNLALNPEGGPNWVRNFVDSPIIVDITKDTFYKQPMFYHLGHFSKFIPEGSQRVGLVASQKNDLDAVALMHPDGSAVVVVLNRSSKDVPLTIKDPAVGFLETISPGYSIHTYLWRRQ

[5] = molecular target: T3, Lysosomal acid glucosylceramidase (Homo sapiens, UniProt P04062); test: Competitive inhibition of wild type human glucocerebrosidase using 2,4-dinitrophenyl beta-D-glucopyranoside as substrate after 3 mins by Dixon and Line-Weaver Burk plot analysis at pH 5
T3 sequence (P04062 whole entry): T2 sequence (whole entry)
Outline: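 Continuous UV assay with 4.0 nM GBA and 2,4-dinitrophenyl β-D-glucoside, started by adding enzyme. A400 was followed, linear over 3 min. Three substrate levels were run at about seven inhibitor levels (0.2–5 Ki), with nonlinear fit to a competitive model checked by Dixon and Lineweaver–Burk plots.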

[6] = molecular target: Lysosomal alpha-glucosidase (Homo sapiens) (UniProt P10253); test: Inhibition of human lysosomal alpha-glucosidase using 4-methylumbelliferyl alpha-D-glucopyranoside as substrate at 200 uM by fluorimetric analysis; outline: as §1
Homo sapiens [7] = species: Homo sapiens; test: Activation of intracellular glucocerebrosidase p.L444P mutant in gaucher patient fibroblast using 4-methylumbelliferyl beta-D-glucopyranoside as substrate relative to control
[8] = system: T4, Lysosomal acid glucosylceramidase (Homo sapiens), P04062 [N409S]; test: Activation of intracellular glucocerebrosidase p.N370S mutant in gaucher patient fibroblast using 4-methylumbelliferyl beta-D-glucopyranoside as substrate relative to control
T4 sequence (whole entry): T2 sequence (whole entry) with N409S

[9] = system: T4, Lysosomal acid glucosylceramidase (Homo sapiens), P04062 [N409S]; test: Activation of intracellular glucocerebrosidase p.N370S mutant in gaucher patient fibroblast using 4-methylumbelliferyl beta-D-glucopyranoside as substrate assessed as concentration at which 50% of maximum increase in activity
[10] = molecular target: T3, Lysosomal acid glucosylceramidase; test: Competitive inhibition of wild type human glucocerebrosidase using 4-methylumbelliferyl beta-D-glucopyranoside as substrate after 15 mins by Dixon and Line-Weaver Burk plot analysis […]

`CC(C)(C)SCC[C@H]1NC[C@@H](O)[C@H](O)[C@H]1O` was tested, and the inhibition [1] was “inactive”, the inhibition (Homo sapiens [2]) was “inactive” and the Activity (Homo sapiens [3]) was 25 nM. For the same compound, the deltaTm [4] was 8.4 K, the Ki [5] was 29 nM and the inhibition [6] was “inactive”. The fold change (FC) (Homo sapiens [7]) was 1.2, the fold change (FC) [8] was 2.3 and the Activity [9] was 49 nM.

`CCCCSCC[C@H]1NC[C@@H](O)[C@H](O)[C@H]1O` was tested, and the inhibition [1] was “inactive”, the inhibition (Homo sapiens [2]) was “inactive” and the Ki [10] was 18 nM. For the same compound, the Activity (Homo sapiens [3]) was 12 nM, the deltaTm [4] was 11 K and the inhibition [6] was “inactive”. For the same compound, the fold change (FC) (Homo sapiens [7]) was 1.3, the fold change (FC) [8] was 2.4 and the Activity [9] was 18 nM.

`CC(C)SCC[C@H]1NC[C@@H](O)[C@H](O)[C@H]1O` was tested, and the inhibition [1] was “inactive”, the inhibition (Homo sapiens [2]) was “inactive” and the Activity (Homo sapiens [3]) was 2.2 nM. For the same compound, the deltaTm [4] was 7.8 K, the Ki [5] was 76 nM and the inhibition [6] was “inactive”. For the same compound, the fold change (FC) (Homo sapiens [7]) was 1.4, the fold change (FC) [8] was 2.3 and the Activity [9] was 38 nM.

`CCN(CC)C(=O)CCCSCC[C@H]1NC[C@@H](O)[C@H](O)[C@H]1O` was tested, and the inhibition [1] was “inactive”, the inhibition (Homo sapiens [2]) was “inactive” and the Activity (Homo sapiens [3]) was 500 nM. For the same compound, the deltaTm [4] was 10 K, the Ki [5] was 250 nM and the inhibition [6] was “inactive”. For the same compound, the fold change (FC) (Homo sapiens [7]) was 1.3, the fold change (FC) [8] was 2.7 and the Activity [9] was 800 nM.

For `CC[C@H]1NC[C@@H](O)[C@H](O)[C@H]1O`, the inhibition [1] was “inactive”, the inhibition (Homo sapiens [2]) was “inactive” and the Activity (Homo sapiens [3]) was 7000 nM. For the same compound, the deltaTm [4] was 4.4 K, the Ki [5] was 1100 nM and the inhibition [6] was “inactive”. It also gave a fold change (FC) (Homo sapiens [7]) of 1.2 and a fold change (FC) [8] of 2.1.

With `CCSCC[C@H]1NC[C@@H](O)[C@H](O)[C@H]1O` the inhibition [1] was “inactive”, the inhibition (Homo sapiens [2]) was “inactive” and the Activity (Homo sapiens [3]) was 300 nM. For the same compound, the deltaTm [4] was 7 K, the Ki [5] was 180 nM and the inhibition [6] was “inactive”. It also gave a fold change (FC) (Homo sapiens [7]) of 1.3, a fold change (FC) [8] of 2.5 and an Activity [9] of 600 nM.

With `C=C[C@H]1NC[C@@H](O)[C@H](O)[C@H]1O` the inhibition [1] was “inactive”, the inhibition (Homo sapiens [2]) was “inactive” and the Activity (Homo sapiens [3]) was 1700 nM. For the same compound, the deltaTm [4] was 3.4 K, the Ki [5] was 2700 nM and the inhibition [6] was “inactive”. It also gave a fold change (FC) (Homo sapiens [7]) of 1.3, a fold change (FC) [8] of 1.4 and an Activity [9] of 1800 nM.

`CCCC(=O)NCCSCC[C@H]1NC[C@@H](O)[C@H](O)[C@H]1O` was tested, and the inhibition [1] was “inactive”, the inhibition (Homo sapiens [2]) was “inactive” and the Activity (Homo sapiens [3]) was 2900 nM. The deltaTm [4] was 8.2 K, the Ki [5] was 200 nM and the inhibition [6] was “inactive”. For the same compound, the fold change (FC) (Homo sapiens [7]) was 1.3, the fold change (FC) [8] was 2.7 and the Activity [9] was 2700 nM.

In the case of `CC(C)CCSCC[C@H]1NC[C@@H](O)[C@H](O)[C@H]1O`, the inhibition [1] is reported as “inactive”, the inhibition (Homo sapiens [2]) is reported as “inactive” and the Ki [10] is reported as 4.4 nM. For the same compound, the Activity (Homo sapiens [3]) was 0.3 nM, the deltaTm [4] was 14 K and the inhibition [6] was “inactive”. It also gave a fold change (FC) (Homo sapiens [7]) of 1.2, a fold change (FC) [8] of 2 and an Activity [9] of 1.2 nM.

`O[C@@H]1[C@@H](O)[C@@H](CCSC2CCCC2)NC[C@H]1O` was tested, and the inhibition [1] was “inactive”, the inhibition (Homo sapiens [2]) was “inactive” and the Ki [10] was 6 nM. The Activity (Homo sapiens [3]) was 1.2 nM, the deltaTm [4] was 11 K and the inhibition [6] was “inactive”. For the same compound, the fold change (FC) (Homo sapiens [7]) was 1.4, the fold change (FC) [8] was 2.2 and the Activity [9] was 5.3 nM.

With `O=C(CSCC[C@H]1NC[C@@H](O)[C@H](O)[C@H]1O)NCc1ccccc1` the inhibition [1] was “inactive”, the inhibition (Homo sapiens [2]) was “inactive” and the Activity (Homo sapiens [3]) was 63 nM. For the same compound, the deltaTm [4] was 11 K, the Ki [5] was 30 nM and the inhibition [6] was “inactive”. For the same compound, the fold change (FC) (Homo sapiens [7]) was 1.3, the fold change (FC) [8] was 2.5 and the Activity [9] was 190 nM.

`O[C@@H]1[C@@H](O)[C@@H](CCSCc2ccccc2)NC[C@H]1O` was tested, and the inhibition [1] was “inactive”, the inhibition (Homo sapiens [2]) was “inactive” and the Ki [10] was 19 nM. For the same compound, the Activity (Homo sapiens [3]) was 2.6 nM, the deltaTm [4] was 13 K and the inhibition [6] was “inactive”. For the same compound, the fold change (FC) (Homo sapiens [7]) was 1.1, the fold change (FC) [8] was 2.1 and the Activity [9] was 1.6 nM.

In the case of `O=C(NCCSCC[C@H]1NC[C@@H](O)[C@H](O)[C@H]1O)Nc1ccccc1`, the inhibition [1] is reported as “inactive”, the inhibition (Homo sapiens [2]) is reported as “inactive” and the Ki [10] is reported as 12 nM. For the same compound, the Activity (Homo sapiens [3]) was 64 nM, the deltaTm [4] was 11 K and the inhibition [6] was “inactive”. The fold change (FC) (Homo sapiens [7]) was 1.1, the fold change (FC) [8] was 2.3 and the Activity [9] was 90 nM.

`O=C(CCCSCC[C@H]1NC[C@@H](O)[C@H](O)[C@H]1O)N1CCOCC1` was tested, and the inhibition [1] was “inactive”, the inhibition (Homo sapiens [2]) was “inactive” and the Activity (Homo sapiens [3]) was 1500 nM. For the same compound, the deltaTm [4] was 7.6 K, the Ki [5] was 450 nM and the inhibition [6] was “inactive”. The fold change (FC) (Homo sapiens [7]) was 1.3, the fold change (FC) [8] was 3.2 and the Activity [9] was 4500 nM.

In the case of `O[C@@H]1[C@@H](O)[C@@H](CCSCCc2ccccc2)NC[C@H]1O`, the inhibition [1] is reported as “inactive”, the inhibition (Homo sapiens [2]) is reported as “inactive” and the Ki [10] is reported as 3 nM. The Activity (Homo sapiens [3]) was 2.1 nM, the deltaTm [4] was 14 K and the inhibition [6] was “inactive”. The fold change (FC) (Homo sapiens [7]) was 1.1, the fold change (FC) [8] was 2.2 and the Activity [9] was 2.8 nM.

`O[C@@H]1[C@@H](O)[C@@H](CCSC2CCCCC2)NC[C@H]1O` was tested, and the inhibition [1] was “inactive”, the inhibition (Homo sapiens [2]) was “inactive” and the Ki [10] was 4 nM. The Activity (Homo sapiens [3]) was 0.6 nM, the deltaTm [4] was 13 K and the inhibition [6] was “inactive”. The fold change (FC) (Homo sapiens [7]) was 1.3, the fold change (FC) [8] was 2.2 and the Activity [9] was 1.3 nM.

`O[C@H]1[C@H](O)CNC[C@@H]1O` was tested, and the inhibition [1] was “inactive”, the inhibition (Homo sapiens [2]) was “inactive” and the Activity (Homo sapiens [3]) was 44600 nM. For the same compound, the deltaTm [4] was 3.6 K, the inhibition [6] was “inactive” and the fold change (FC) (Homo sapiens [7]) was 1.1. It also gave a fold change (FC) [8] of 1.5 and an Activity [9] of 24000 nM.
